Experimental data collected from several papers.
Each line is one published result; the experiments were not run side by side.
CFTR: Cystic fibrosis transmembrane conductance regulator (CFTR, Homo sapiens, UniProt P13569)
ADORA2B: Adenosine receptor A2b (ADORA2B, Homo sapiens, UniProt P29275)
PKN3: Serine/threonine-protein kinase N3 (PKN3, Homo sapiens, UniProt Q6P5Z2)

| SMILES | target | assay | setting | inhibition [%] |
| --- | --- | --- | --- | --- |
| CC(Nc1ccc2ccccc2c1)C(=O)NN=Cc1cc(Br)c(O)c(Br)c1 (centres unmarked) | CFTR | ion current, inhibitor | 50 µM | 80 |
| CCCCN1CCCn2c1nc1c2c(=O)n(C)c(=O)n1C | ADORA2B | ligand displacement, radioligand | 10 µM, cell membranes | 3 |
| O=C(c1ccc(Cl)cc1)N(Cc1ccccc1)C1CCCCC1 | ADORA2B | cell-free assay | 10 µM | -5.4 |
| Cn1cncc1C1=CN(c2ncnc3[nH]cnc23)CCS1 | PKN3 | enzyme activity, inhibitor, radiometric | 2 µM | 80.4 |
| C=CCN1CCCn2c1nc1c2c(=O)n(C)c(=O)n1C | ADORA2B | ligand displacement, radioligand | 10 µM, cell membranes | 6 |
| CCN(c1cc(C#CCN2CCOCC2)cc(C(=O)NCc2c(C)cc(C)[nH]c2=O)c1C)[C@H]1CC[C@H](N(C)CCOC)CC1 | Histone-lysine N-methyltransferase, H3 lysine-79 specific (DOT1L, Homo sapiens, UniProt Q8TEK3) | enzyme activity, inhibitor | 1 µM | 1 |
| CCCC(C)N1CCCn2c1nc1c2c(=O)n(C)c(=O)n1C (centres unmarked) | ADORA2B | ligand displacement, radioligand | 10 µM, cell membranes | 0 |
| CC(=NNC(=O)CNc1ccc2ccccc2c1)c1cc(Br)c(O)c(Br)c1 | CFTR | ion current, inhibitor | 50 µM | 100 |
| COc1cc(NC(C)=O)c(Cl)cc1C(=O)Nc1nccs1 | Prostaglandin E2 receptor EP2 subtype (PTGER2, Homo sapiens, UniProt P43116) | cell-free assay | 10 µM | 36.3 |
| CC(/C=C/C(=O)NO)=C\[C@@H](C)C(=O)c1ccc(N(C)C)cc1 | Histone deacetylase 11 (HDAC11, Homo sapiens, UniProt Q96DB2) | enzyme activity, inhibitor, fluorescence | 20 µM | < 50 |
| CCOC(=O)C1=C(C)NC(c2ccccc2)=C(C(=O)OCc2ccccc2)C1C#Cc1ccccc1 (centres unmarked) | Adenosine receptor A1 (Mus musculus, UniProt Q60612) | ligand displacement, radioligand | 10 µM, cell membranes | 0 |
| CN(C)C1CCN(CC#Cc2nn(C3CCCC3)c3nc(NCc4ccccc4)ncc23)C1 (centres unmarked) | Dual specificity protein kinase CLK2 (CLK2, Homo sapiens, UniProt P49760) | enzyme activity, inhibitor, FRET | 10 µM | 33 |
| CC(Nc1ccc2ccccc2c1)C(=O)NN=Cc1cc(Br)c(O)c(Br)c1O (centres unmarked) | CFTR | ion current, inhibitor | 50 µM | 91 |
| C=CN1CCCn2c1nc1c2c(=O)n(C)c(=O)n1C | ADORA2B | ligand displacement, radioligand | 10 µM, cell membranes | 1 |
| CC(=NNC(=O)CNc1ccc2ccccc2c1)c1cc(Br)c(O)c(Br)c1O | CFTR | ion current, inhibitor | 50 µM | 81 |
| CCC(C)N1CCCn2c1nc1c2c(=O)n(C)c(=O)n1C (centres unmarked) | ADORA2B | ligand displacement, radioligand | 10 µM, cell membranes | -9 |
| Cn1cnc(Br)c1C1=CN(c2ncnc3[nH]cnc23)CCS1 | PKN3 | enzyme activity, inhibitor, radiometric | 2 µM | 88.3 |
| Oc1ncnc2[nH]ncc12 | Xanthine dehydrogenase/oxidase (XDH, Homo sapiens, UniProt P47989) | enzyme activity, inhibitor, absorbance | 500 µM | 100 |
| Oc1cccc(Nc2nc(-c3ccc(F)cc3F)cs2)c1 | ADORA2B | cell-free assay | 10 µM | -11.9 |
| CCN1CCCn2c1nc1c2c(=O)n(C)c(=O)n1C | ADORA2B | ligand displacement, radioligand | 10 µM, cell membranes | 12 |
| CC(=NNC(=O)C(=O)Nc1ccc2ccccc2c1)c1cc(Br)c(O)c(Br)c1O | CFTR | ion current, inhibitor | 50 µM | 95 |
| CC(C)(NC(=O)OC1CCCCC1)c1csc(-c2ccc(F)cc2)n1 | N-terminal Xaa-Pro-Lys N-methyltransferase 1 (Homo sapiens, UniProt Q9BV86) | enzyme activity, inhibitor, fluorescence | 100 µM | < 50 |
| CCCCCN1CCCn2c1nc1c2c(=O)n(C)c(=O)n1C | ADORA2B | ligand displacement, radioligand | 10 µM, cell membranes | -3 |
